Experiments:
[1] = target: T1, Prostaglandin G/H synthase 1 (Homo sapiens, UniProt P23219); assay: In vitro average percent Inhibition of Prostaglandin G/H synthase 1 (COX-1) at a concentration of 100 uM determined in human whole blood assay by human whole blood (HWB) assay; format: tissue-based
[2] = target: T1, Prostaglandin G/H synthase 1; assay: In vitro average percent inhibition of human prostaglandin G/H synthase 1 (COX-1) at a concentration of 100 uM
How it was run: (§1)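 Supplied recombinant human COX-1 (5 units) preincubated 2 min at 25 °C in 0.1 M Tris-HCl pH 8.0 with 5 mM EDTA, 2 mM phenol and heme; compound or DMSO added, 20 min at 25 °C; started with 10 mM arachidonic acid stock, 2 min at 37 °C; stopped with HCl, SnCl2 reduction; prostaglandins by EIA; percent inhibition versus solvent control.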

[3] = target: T2, Prostaglandin G/H synthase 2 (Homo sapiens) (UniProt P35354); assay: In vitro average percent Inhibition of Prostaglandin G/H synthase 2 (COX-2) at a concentration of 1 uM determined in human whole blood by human whole blood assay; format: tissue-based
T2 sequence (whole entry): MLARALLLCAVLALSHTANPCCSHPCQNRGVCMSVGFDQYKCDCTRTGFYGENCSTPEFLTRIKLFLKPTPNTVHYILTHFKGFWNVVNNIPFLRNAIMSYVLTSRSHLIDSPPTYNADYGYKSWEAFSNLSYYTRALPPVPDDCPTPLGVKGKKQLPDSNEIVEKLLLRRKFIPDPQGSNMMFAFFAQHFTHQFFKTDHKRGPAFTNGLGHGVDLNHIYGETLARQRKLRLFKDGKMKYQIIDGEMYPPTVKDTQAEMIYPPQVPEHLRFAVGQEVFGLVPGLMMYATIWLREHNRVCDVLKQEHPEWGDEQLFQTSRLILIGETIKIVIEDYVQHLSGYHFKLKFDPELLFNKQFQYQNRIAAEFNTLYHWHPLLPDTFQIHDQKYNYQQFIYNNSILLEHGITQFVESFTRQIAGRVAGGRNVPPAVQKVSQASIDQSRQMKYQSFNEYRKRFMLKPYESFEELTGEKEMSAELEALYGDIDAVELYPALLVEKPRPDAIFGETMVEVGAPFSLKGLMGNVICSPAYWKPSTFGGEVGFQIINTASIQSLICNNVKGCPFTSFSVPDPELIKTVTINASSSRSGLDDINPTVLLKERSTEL
How it was run: (§2)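 Heparinized whole blood from male or female donors free of aspirin/NSAIDs for 14 days, 1 mL aliquots pre-warmed 15 min at 37 °C, 5% CO2; compound in DMSO, duplicate wells; COX-2 induced by E. coli LPS added 4.5 h later, incubated 5 h; stopped on ice with 2 mM EGTA; plasma methanol-extracted, TXB2 by EIA; average of two donors.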

[4] = target: T2, Prostaglandin G/H synthase 2 (Homo sapiens); assay: In vitro average percent Inhibition of Prostaglandin G/H synthase 2 (COX-2) at a concentration of 10 uM determined in human whole blood by human whole blood assay; format: tissue-based; how it was run: as §2
[5] = target: T2, Prostaglandin G/H synthase 2 (Homo sapiens); conditions: at 1 µM
[6] = target: T1, Prostaglandin G/H synthase 1; conditions: at 100 µM
[7] = target: T2, Prostaglandin G/H synthase 2 (Homo sapiens); conditions: at 10 µM
[8] = target: T1, Prostaglandin G/H synthase 1; assay: In vitro average percent Inhibition of Prostaglandin G/H synthase 1 (COX-1) at a concentration of 100 uM determined in human whole blood by human whole blood (HWB) assay; format: tissue-based
[9] = target: T3, Prostaglandin G/H synthase 2 (Homo sapiens, UniProt P35354); assay: Compound was tested for the inhibition of recombinant human Prostaglandin G/H synthase 2 (COX-2)
T3 sequence (P35354 whole entry): T2 sequence (whole entry)

[10] = target: T1, Prostaglandin G/H synthase 1; assay: Compound was tested for the inhibition of recombinant human Prostaglandin G/H synthase 1 (COX-1)
[11] = target: T1, Prostaglandin G/H synthase 1; assay: Compound was tested for the inhibition of human Prostaglandin G/H synthase 1 (COX-1) in human whole blood; format: tissue-based
[12] = target: T2, Prostaglandin G/H synthase 2 (Homo sapiens); assay: In vitro average percent Inhibition of Prostaglandin G/H synthase 2 (COX-2) at a concentration of 10 uM determined by human whole blood (HWB) assay; how it was run: as §2
[13] = target: T2, Prostaglandin G/H synthase 2 (Homo sapiens); assay: In vitro average percent Inhibition of Prostaglandin G/H synthase 2(COX-2) at a concentration of 1 uM determined in human whole blood by human whole blood (HWB) assay; format: tissue-based; how it was run: as §2
[14] = target: T1, Prostaglandin G/H synthase 1; assay: In vitro average percent Inhibition of […] Prostaglandin G/H synthase 1 (COX-1) at a concentration of 100 uM determined by human whole blood (HWB) assay
[15] = target: T3, Prostaglandin G/H synthase 2; assay: Compound was tested for the inhibition of recombinant human Prostaglandin G/H synthase 2 (COX-2) by enzyme Assay
[16] = target: T1, Prostaglandin G/H synthase 1; assay: Compound was tested for in vitro inhibition of recombinant human Prostaglandin G/H synthase 1 (COX-1) by enzyme Assay
[17] = target: T4, Prostaglandin G/H synthase 1 (Ovis aries) (UniProt P05979); assay: Compound was tested for in vitro inhibition of recombinant ovine Prostaglandin G/H synthase 1 (COX-1) at a concentration of 100 uM
T4 sequence (whole entry): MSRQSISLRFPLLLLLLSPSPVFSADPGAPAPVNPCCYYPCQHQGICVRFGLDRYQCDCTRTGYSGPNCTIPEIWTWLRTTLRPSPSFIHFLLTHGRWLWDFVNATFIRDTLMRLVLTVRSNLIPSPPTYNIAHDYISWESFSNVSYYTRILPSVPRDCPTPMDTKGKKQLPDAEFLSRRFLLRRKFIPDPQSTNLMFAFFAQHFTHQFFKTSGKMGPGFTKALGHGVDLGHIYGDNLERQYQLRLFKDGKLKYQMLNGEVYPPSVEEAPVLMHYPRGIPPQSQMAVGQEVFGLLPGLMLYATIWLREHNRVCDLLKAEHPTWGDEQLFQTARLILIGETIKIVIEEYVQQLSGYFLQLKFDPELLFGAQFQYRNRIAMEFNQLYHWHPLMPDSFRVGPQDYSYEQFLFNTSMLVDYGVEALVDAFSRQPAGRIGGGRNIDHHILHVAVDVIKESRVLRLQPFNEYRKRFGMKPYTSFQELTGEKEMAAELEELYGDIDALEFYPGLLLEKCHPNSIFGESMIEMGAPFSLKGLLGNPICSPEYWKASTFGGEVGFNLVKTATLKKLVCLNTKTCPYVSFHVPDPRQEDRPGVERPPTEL
How it was run: as §1, with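 “ovine” for “human”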

[18] = target: T1, Prostaglandin G/H synthase 1; assay: In vitro average percent Inhibition of inhibition of Prostaglandin G/H synthase 1 (COX-1) at a concentration of 100 uM in human whole blood by human whole blood assay; format: tissue-based
[19] = target: T2, Prostaglandin G/H synthase 2 (Homo sapiens); conditions: Blood; at 1 µM
[20] = target: T2, Prostaglandin G/H synthase 2 (Homo sapiens); conditions: Blood; at 10 µM
[21] = target: T3, Prostaglandin G/H synthase 2; assay: Compound was tested for the inhibition of human Prostaglandin G/H synthase 2 (COX-2) in human whole blood; format: tissue-based
[22] = target: T1, Prostaglandin G/H synthase 1; assay: Compound was tested for in vitro Prostaglandin G/H synthase 1 (COX-1) idetermined in human whole blood by human whole blood assay; format: tissue-based
How it was run: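 Heparinised (20 U/mL) whole blood from non-fasted donors free of aspirin/NSAIDs for 14 days, 1 mL aliquots, pre-warmed 15 min at 37 °C, 5% CO2 on a rotating shaker. DMSO-diluted compound added in duplicate; incubation ended 30 min after A23187 by ice and 2 mM EGTA (final). Plasma methanol-extracted, TXB2 by EIA; average of two donors.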

[23] = target: T1, Prostaglandin G/H synthase 1; assay: In vitro average percent uM in human whole blood by human whole blood assay; format: tissue-based; conditions: concentration not given here
[24] = target: T2, Prostaglandin G/H synthase 2 (Homo sapiens); assay: In vitro average percent Inhibition of Prostaglandin G/H synthase 2 (COX-2) at a concentration of 10 uM determined human whole blood by human whole blood (HWB) assay; how it was run: as §2

T1 sequence (P23219 whole entry): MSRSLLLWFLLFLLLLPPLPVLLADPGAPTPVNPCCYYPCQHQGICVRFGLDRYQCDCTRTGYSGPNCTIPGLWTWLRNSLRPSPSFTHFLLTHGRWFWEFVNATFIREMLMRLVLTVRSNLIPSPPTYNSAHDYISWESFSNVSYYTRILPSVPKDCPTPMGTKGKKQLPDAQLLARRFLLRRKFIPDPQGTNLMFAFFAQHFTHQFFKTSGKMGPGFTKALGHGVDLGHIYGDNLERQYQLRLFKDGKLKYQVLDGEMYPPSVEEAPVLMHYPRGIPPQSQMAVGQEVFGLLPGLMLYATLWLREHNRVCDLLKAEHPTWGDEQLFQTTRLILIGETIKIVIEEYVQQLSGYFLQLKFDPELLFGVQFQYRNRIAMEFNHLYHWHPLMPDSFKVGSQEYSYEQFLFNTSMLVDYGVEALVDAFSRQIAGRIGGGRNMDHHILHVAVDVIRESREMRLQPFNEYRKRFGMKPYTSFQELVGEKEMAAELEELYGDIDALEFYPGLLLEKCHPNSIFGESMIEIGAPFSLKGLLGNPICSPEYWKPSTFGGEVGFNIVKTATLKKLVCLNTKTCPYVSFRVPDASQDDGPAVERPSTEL

Structure (SMILES)	inhibition [2] [%]	inhibition [5] [%]	inhibition [6] [%]	inhibition [7] [%]	inhibition [20] [%]	also measured
CS(=O)(=O)c1ccc(-c2ccccc2C=C2CCCCC2)cc1						inhibition [1]: 60%
CS(=O)(=O)c1ccc(-c2cc3c(cc2CCCc2ccccc2)OCO3)cc1	65	15	10	0		inhibition [3]: 15%; inhibition [4]: 35%
NS(=O)(=O)c1ccc(-c2cc3c(cc2Cc2ccccc2)OCO3)cc1		85	90	90		inhibition [8]: 90%; IC50 [9]: 0.05 µM; IC50 [10]: 25 µM; IC50 [11]: 60 µM
CS(=O)(=O)c1ccc(-c2cc3c(cc2-c2cc(F)cc(F)c2)OCO3)cc1						inhibition [12]: 35%; inhibition [13]: 0%; inhibition [14]: 65%
CS(=O)(=O)c1ccc(-c2cc3c(cc2C=C2CCCCC2)OCO3)cc1	50	90	0	90		IC50 [15]: 0.07 µM; IC50 [16]: > 100 µM
CS(=O)(=O)c1ccc(-c2cc3c(cc2Cc2cc(F)cc(F)c2)OCO3)cc1		90		90	40	inhibition [17]: 15%; inhibition [18]: 70%; inhibition [19]: 15%
CS(=O)(=O)c1ccc(-c2cc3c(cc2Cc2ccccc2)OCO3)cc1	65	85	0	85	50	IC50 [21]: 10 µM; IC50 [22]: 60 µM
Cc1cccc(C(=O)c2cc3c(cc2-c2ccc(S(C)(=O)=O)cc2)OCO3)c1		10		40	85	inhibition [17]: 0%; inhibition [23]: 95%; inhibition [19]: 40%
CS(=O)(=O)c1ccc(-c2ccccc2C(=O)c2cccc(F)c2)cc1						inhibition [8]: 45%; inhibition [24]: 40%

Source: ChEMBL document CHEMBL1145927 (J Med Chem, 2003)
